PDI turbidity = PDI (human) enzyme inhibition | P07237 | PDI insulin aggregation turbidity, A650, 90 min | inhibition, % at 10 µM | 350,000 tested, 0.052% active;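 active means mean inhibition across replicates of 30% or more, whatever share of single replicates reach that level; inconclusive means mean inhibition below 30% while every single replicate reaches 30%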
FGF22 binding = binders of recombinant human FGF22 by thermal shift; 340,000 tested, 1.5% active; activity (Tm shift, normalised), % at 9.99 µM; AID 651658; SYPRO orange fluorescence; percent of sucrose octasulfate shift, DMSO zero; Q9HCT0;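 active means mean Tm shift, scaled 0 neutral to 100 positive control, at about 1.3% or above, every replicate too, limit read from the data; inconclusive means no clear call, values can overlap the other calls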
Target sequence (Q9HCT0 whole entry, looked up): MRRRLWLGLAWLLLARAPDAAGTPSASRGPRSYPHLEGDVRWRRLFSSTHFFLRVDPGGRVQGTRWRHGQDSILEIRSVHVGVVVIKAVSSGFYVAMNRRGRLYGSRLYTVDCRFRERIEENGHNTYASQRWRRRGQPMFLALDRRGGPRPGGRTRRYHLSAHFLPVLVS
FN deposition inh = fibronectin deposition inhibition | AH1F fibroblasts, Alexa488-fibronectin deposition fluorescence, overnight | inhibition, % at 12.6 µM | 350,000 tested, 0.086% active;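 active means mean inhibition across replicates of 30% or more, regardless of how many single replicates reach that level; inconclusive means mean under 30% yet at least half of replicates reach 30%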;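 further: positive control wells lacked labelled fibronectin entirely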
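Schedule: 1 h cell adhesion before compound, then overnight fibronectin incubation; test system: AH1F fibroblast monolayer depositing Alexa488-labelled fibronectin into matrix; quantity: 10000 AH1F cells per well; probe or stimulus: fluorescent fibronectin at 24 nM final; signal: fluorescence, ex 485 nm, em 525 nm; evaluation: percent inhibition as loss of matrix-bound fibronectin fluorescence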
MLL AF4-AF9 inh = blocks AF4 peptide binding to human AF9. P42568. inhibition, % at 10 µM. AlphaScreen, biotin-AF4 peptide binding to FLAG-AF9. 350,000 tested, 0.47% active;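 active means every replicate reaching a set inhibition limit, whatever the replicate mean, cut at about 25% in these data; inconclusive means mean inhibition reaches that limit but some replicates miss it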;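 further: 0% = plate neutral control median and 100% = total signal loss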
Target sequence (P42568 whole entry, looked up): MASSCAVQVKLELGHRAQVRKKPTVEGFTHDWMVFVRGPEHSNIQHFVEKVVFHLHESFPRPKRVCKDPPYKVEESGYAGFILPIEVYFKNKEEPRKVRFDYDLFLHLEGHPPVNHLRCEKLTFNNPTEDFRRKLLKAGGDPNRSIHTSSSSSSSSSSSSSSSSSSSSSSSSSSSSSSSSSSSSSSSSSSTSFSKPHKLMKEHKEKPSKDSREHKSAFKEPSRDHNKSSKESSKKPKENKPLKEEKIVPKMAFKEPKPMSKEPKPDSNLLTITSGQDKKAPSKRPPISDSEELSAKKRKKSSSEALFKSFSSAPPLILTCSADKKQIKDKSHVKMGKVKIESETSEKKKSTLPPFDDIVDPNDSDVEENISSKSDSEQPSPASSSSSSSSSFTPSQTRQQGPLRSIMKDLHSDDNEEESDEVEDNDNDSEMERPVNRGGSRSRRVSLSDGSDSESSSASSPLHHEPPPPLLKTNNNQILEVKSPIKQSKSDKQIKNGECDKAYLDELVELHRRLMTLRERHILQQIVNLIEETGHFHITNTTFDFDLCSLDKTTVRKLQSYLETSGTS
ARNT-TACC3 inh = disruptors of human ARNT/TACC3 interaction | 390,000 tested, 0.66% active | AlphaScreen His-ARNT PAS-B/GST-TACC3 binding, luminescence; TACC3 fragment carries E629A point mutation | inhibition, % at 9.99 µM | Q9Y6A5;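 active means mean inhibition of replicates at least 50% and at least half of replicates each reaching 50%; inconclusive means half or more replicates reach 50% but mean below 50%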;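 further: 0% = complete ARNT plus TACC3 wells and 100% = ARNT alone without TACC3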
ERp5 block = inhibitors of human ERp5 | Q15084 | ERp5 insulin aggregation, absorbance 650 nm, 90 min | inhibition, % at 9.99 µM | 350,000 tested, 0.05% active | AID 651711;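 active means mean replicate inhibition above about 25%, with every replicate also reaching it, limit read from the data, passing the limit was not always enough; inconclusive means only one of those two criteria met; inactive means neither criterion met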
* = called active by the depositor; ? = inconclusive; · = no result given. An excerpt weighted towards active compounds, which were near 2.1% of everything screened.

SMILES | PDI turbidity | FGF22 binding | FN deposition inh | MLL AF4-AF9 inh | ARNT-TACC3 inh | ERp5 block
O=C(c1ccc(Cl)cc1)C1CCCN(C(=O)/C=C/c2ccccn2)C1 (centres undefined) | 5.7 | 43.8* | 6.8 | 0.4 | -1.8 | 0.8
Cc1ccc(-c2ccccc2[C@H]2[C@@H](C#N)N(C(=O)Cc3cccnc3)[C@H]2CO)cc1 | · | 0.4 | -12.1 | 1.5 | · | -4.2
COc1ccc(NC(=O)N(C)C[C@H]2OCc3ccccc3-c3ccccc3C(=O)N([C@@H](C)CO)C[C@@H]2C)cc1 | · | · | -13.3 | · | · | ·
CCN(CC)c1ccc(Nc2nc(Cl)ncc2Br)cc1 | 0.2 | -0.1 | 2.6 | 27.1* | 24.0 | -0.9
Cc1c(C(=O)C(=O)NCc2cccs2)c2ccccc2n1C | -3.8 | 43.0* | -5.7 | -1.0 | -5.3 | -0.8
Cc1onc(-c2c(F)cccc2Cl)c1C(=O)OCC(=O)NC(=O)NCC(C)C | -4.8 | 43.4* | · | 1.5 | 0.5 | -0.6
CC(C)(C)NC(=O)/C=C/c1ccc(C(F)(F)F)cc1 | -10.1 | 43.2* | -7.8 | -2.3 | -2.5 | -2.7
COc1ccc(CCNCc2cc(C)n(-c3ccc(OC)cc3)c2C)cc1 | 0.2 | -0.6 | -1.2 | 39.4* | 11.4 | 4.7
CC(=O)c1ccc(NC(=O)CSc2nnc(Cn3cnc4ccccc43)o2)cc1 | -2.0 | 43.4* | 4.8 | -0.6 | -0.6 | -0.2
Cc1cccc(Nc2nnc(SCC(=O)NC(=O)Nc3ccc4c(c3)OCCO4)s2)c1 | -12.1 | 0.2 | 1.5 | 10.9 | -10.1 | -2.7
NCC[C@H]1CC[C@H](NC(=O)CCN2CCCCC2)[C@@H](CO)O1 | · | -0.3 | 6.5 | 27.9* | 5.5 | 4.1
COc1ccc(/C=C(\C#N)C(=O)OCC(=O)NCc2ccccc2)cc1 | 8.6 | 33.8* | -0.3 | -0.2 | -3.6 | -6.1
CC(C)CNC(=O)CN1C(=O)NC(Cc2c[nH]c3ccccc23)C1=O (centres undefined) | 4.3 | 43.1* | -0.3 | -1.0 | -3.8 | 3.1
COc1cccc(/C=N/Nc2ncnc(Cl)c2N)c1O | -3.1 | 0.4 | 4.0 | 4.7 | 59.0* | 2.3
C[C@H](CO)N1C[C@H](C)[C@H](CN(C)CC2CC2)Oc2ccc(NS(=O)(=O)c3cn(C)cn3)cc2C1=O | · | -0.2 | · | -4.3 | -4.9 | -4.1
O=c1oc2ccccc2c(O)c1Sc1c(O)c2ccccc2oc1=O | -14.3 | · | · | · | 75.9* | ·
C/C(=N/NC(=O)OC(C)(C)C)c1ccco1 | -17.8 | 43.6* | 6.0 | -1.1 | -14.8 | 2.5
CN(C)c1ccc2c(c1)[C@@H]1C[C@H](CC(=O)O)O[C@@H](CO)[C@@H]1O2 | · | -1.4 | · | -0.1 | 1.0 | 0.0
COc1ccc(C2c3[nH]c4ccccc4c3CCN2C(=O)c2cc3ncccn3n2)c(F)c1 (centres undefined) | 0.7 | 43.0* | 1.5 | 4.9 | -2.9 | 2.6
O=C(NCc1ccccc1)c1nc(-c2cccs2)no1 | 22.6 | 44.0* | 1.5 | -12.5 | -0.8 | 2.7
C[C@H]1CN([C@@H](C)CO)S(=O)(=O)c2ccc(C#CCN(C)C)cc2O[C@H]1CN(C)Cc1cccnc1 | · | -0.1 | -5.5 | 1.4 | -6.9 | -2.5
COc1ccc(C(CCN2CCCCC2)c2c(OC)cc(OC)c3c(-c4ccccc4)cc(=O)oc23)cc1 (centres undefined) | 1.1 | -0.1 | 9.1 | 19.3 | 25.8 | 5.7
CC1(C)Cc2ccccc2C(=NCC(=O)O)N1 | -1.2 | 43.1* | 8.9 | -2.3 | -0.5 | -9.0
COc1ccc(S(=O)(=O)CC(=O)Nc2ccccc2Cl)cc1 | 6.4 | 43.4* | -0.6 | -1.5 | -3.4 | 4.3
C[C@H]1CN([C@@H](C)CO)C(=O)Cc2cc(N(C)C)ccc2O[C@H]1CN(C)Cc1ccc(Cl)c(Cl)c1 | · | · | 3.4 | · | · | ·
SMILES | PDI turbidity | FGF22 binding | FN deposition inh | MLL AF4-AF9 inh | ARNT-TACC3 inh | ERp5 block
CS(=O)(=O)N1N=C(c2ccco2)CC1c1cccc([N+](=O)[O-])c1 (centres undefined) | 18.9 | 0.0 | 3.4 | -7.0 | -46.7 | 4.2
CN1CCN(CCCNC(=O)c2ccc(/C=C3\Sc4ccccc4N(Cc4ccccc4F)C3=O)cc2)CC1 | -4.5 | -0.5 | 0.0 | 36.3* | 8.2 | 5.4
C[C@@H]1CN([C@H](C)CO)C(=O)c2cccc(NC(=O)c3ccc(-c4nccs4)cc3)c2O[C@H]1CN(C)C(=O)Nc1ccccc1 | · | 0.5 | · | -5.2 | 18.9* | -8.7
COCC(=O)N1CC(=O)N2[C@H](CO)[C@H](c3ccc(C#CC4CCCCC4)cc3)[C@H]2C1 | · | · | · | 0.5 | · | -0.8
COCCn1c(SCC(=O)Nc2cc(C)on2)nnc1-c1ccccc1 | 1.9 | 0.1 | 4.8 | 33.7* | 0.6 | 8.7
CCCCCCN1C[C@H](O)[C@@H](n2cc(C3CC3)nn2)C[C@@H]1c1ccc(C)cc1 | 1.2 | 43.7* | -7.0 | 1.1 | · | 1.2
C[C@H](CO)N1C[C@H](C)[C@@H](CN(C)C(=O)CC2CC2)Oc2cc(-c3ccccc3)ccc2S1(=O)=O | · | 0.0 | · | 1.9 | 0.4 | 2.1
O=C(NCCSc1c[nH]c2ccccc12)c1ccc(Br)o1 | · | -0.1 | 0.6 | -4.2 | 5.9 | -0.6
Cc1cc(C)n2nc(C)c(Br)c2n1 | -5.2 | 44.2* | -13.6 | -0.7 | -1.1 | -0.8
O=C(C[C@@H]1CC[C@@H](NC(=O)c2ccncc2)[C@@H](CO)O1)Nc1ccccc1 | · | -0.1 | 5.2 | -1.3 | -16.2 | 2.8
CCOC(=O)N1CCN(C2=C(NS(=O)(=O)c3ccc(NC(C)=O)cc3)C(=O)c3ccccc3C2=O)CC1 | -5.8 | -0.4 | 2.3 | 21.4 | 31.2* | 13.3
COc1ccc(CCn2c(=N)c(C(=O)NCc3ccco3)cc3c(=O)n4ccccc4nc32)cc1OC | -3.6 | 0.1 | 7.0 | 0.1 | 27.5* | 4.0
Cc1c(NC(=O)COC(=O)c2cc(-c3cccc4ccccc34)nc3ccccc23)c(=O)n(-c2ccccc2)n1C | -5.1 | · | -8.1 | · | -4.1 | ·
CCCn1cnc2cc(NCc3cccc(OC)c3O)ccc21 | 2.1 | · | 2.2 | · | 6.9 | ·
Cc1cccc2c1-c1sc(C(=O)N3CCCCC3)cc1CO2 | · | 0.0 | -15.8 | 6.2 | 4.8 | 9.8
CCCNC(=O)/C=C/C(=O)O | 1.4 | 43.9* | 15.8 | -0.1 | -4.9 | 0.8
O=C(CCN1CCCCC1)NNC(=S)NC(=O)c1ccc(Br)cc1 | -4.9 | 43.5* | -16.3 | -3.4 | 35.3 | -1.1
Nc1nc(O)c(N=Nc2ccc(S(N)(=O)=O)cc2)c(=O)[nH]1 | · | 0.0 | -1.4 | 3.2 | · | 2.1
C[C@H](CO)N1C[C@H](C)[C@@H](CN(C)C(=O)C2CC2)Oc2ncc(/C=C/c3ccccc3)cc2C1=O | · | · | 14.5 | · | · | ·
Cc1nn(C)c(C)c1CCC(=O)O | 3.4 | 0.1 | -1.7 | -0.5 | -7.6 | 5.6

High-throughput results: PubChem, Broad Institute
